The text below walks through data of ChEMBL document CHEMBL3244167, “Lysosomotropic agents. 1. Synthesis and cytotoxic action of lysosomotropic detergents” (J Med Chem, 1979).

The term pKa denotes the negative logarithm of the acid dissociation constant. Read a high pKa as a weaker acid or stronger base.

Data set [1] in a line: Cytotoxicity against mouse peritoneal macrophages assessed as LDH release at 100 ug/ml after 24 hrs (reference value: 4 to 9 %). Format: functional, Peritoneal macrophage cell.
Data set [2] is described as follows: Cytotoxicity against mouse peritoneal macrophages assessed as […] at 0.75 mM after 24 hrs (reference value: 10 %). The data set is classed as functional, Peritoneal macrophage cell. In short, it runs like this: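 Thioglycolate-stimulated mouse peritoneal macrophages, 2-4 × 10^6 cells/dish, in duplicate. Compound dosed from Me2SO solution at 1 µL/mL, final 0.750 mM; control Me2SO only. At 24 h, units of N-acetyl-β-D-glucosaminidase (lysosomal marker) and LDH (cytoplasmic marker) released into medium were measured, ±15%.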

Data set [3] relates to Raji. In words: Cytotoxicity to human Raji cells at 40 ug/ml after 3 days. Format: functional, cell-based.
Another data set deals with WI-38. In words: Cytotoxicity to human W138 cells. Format: functional, cell-based.
In the next data set the test system is RK13. In words: Cytotoxicity to rabbit RK13 cells. The data set is classed as functional, cell-based. Particulars: Oryctolagus cuniculus.
Data set [4] deals with MRC5. In words: Cytotoxicity to human MRC5 cells. Format: functional, cell-based.
Data set [5] concerns Peritoneal macrophage cell. In words: Induction of large vacuole formation in mouse peritoneal macrophages at 10 to 25 ug/ml. Format: functional, cell-based.
For data set [6], the system named is Raji. The data set can be described thus: Cytotoxicity to human Raji cells. The data set is classed as functional, cell-based.
Data set [7] deals with P815. The data set can be described thus: Induction of cell death in mouse P815 cells assessed as [51Cr] release at 100 ug/ml at 5 hrs (reference value: 10%). The data set is classed as functional.
Data set [8] concerns Peritoneal macrophage cell. In words: Induction of cell death in mouse peritoneal macrophages at 50 ug/ml. The data set is classed as functional, cell-based.
Data set [9] relates to Mus musculus. The data set can be described thus: Toxicity in mouse at 500 mg/kg, ip after 10 days. Format: organism-based. Set-up: dose 500 mg/kg, route intraperitoneal. Particulars: in vivo, 240 h. The gist of the method:
(§1)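 Mice dosed ip; observed for 10 days.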

The subject of data set [10] is Mus musculus. The data set can be described thus: Toxicity in mouse at 250 mg/kg, ip after 10 days. Format: organism-based. Set-up: dose 250 mg/kg, route intraperitoneal. To be noted: in vivo, 240 h. In short, it runs like this: as §1
Another data set deals with HeLa. The data set can be described thus: Cytotoxicity to human HeLa cells at 100 ug/ml after 24 hrs. Format: functional, cell-based.
Data set [11] in a line: Induction of cell lysis in rabbit RBC at 0.188 to 0.375 mM measured at 1 to 4 hrs. Format: cell-based, Oryctolagus cuniculus. To be noted: erythrocyte, 375 µM.
A short description of data set [12]: Induction of cell lysis in ox RBC at 0.188 mM measured at 4 hrs (reference value: 1.8 %). The data set is classed as cell-based, Bos taurus, Erythrocyte. Particulars: cattle, ox red blood cells; read-out: Activity.
For data set [13], the system named is Peritoneal macrophage cell. The data set can be described thus: Induction of cell death in mouse peritoneal macrophages at 25 ug/ml. The data set is classed as functional, cell-based.
For data set [14], the system named is Peritoneal macrophage cell. In words: Induction of large vacuole formation in mouse peritoneal macrophages at 5 ug/ml. The data set is classed as functional, cell-based.
Data set [15] in a line: Induction of cell lysis in ox RBC at 0.375 mM measured at 1 hr (reference value: 1.7 %). The data set is classed as cell-based, Bos taurus, Erythrocyte. Particulars: cattle, ox red blood cells; read-out: Activity.
The nature of data set [16]: Induction of cell lysis in ox RBC at 0.188 mM measured at 1 hr (reference value: 1.7 %). The data set is classed as cell-based, Bos taurus, Erythrocyte. To be noted: cattle, ox red blood cells; read-out: Activity.
Data set [17] in a line: Induction of cell lysis in ox RBC at 0.375 mM measured at 4 hrs (reference value: 1.8 %). The data set is classed as cell-based, Bos taurus, Erythrocyte. Particulars: cattle, ox red blood cells; read-out: Activity.
In data set [18] the test system is P815. The data set can be described thus: Induction of cell death in mouse P815 cells assessed as [51Cr] release at 1 ug/ml at 5 hrs. Format: functional.
Data set [19] concerns P815. The data set can be described thus: Induction of cell death in mouse P815 cells assessed as [51Cr] release at 27 ug/ml at 5 hrs. Format: functional.
Data set [20] concerns P815. In words: Induction of cell death in mouse P815 cells assessed as [51Cr] release at 9 ug/ml at 5 hrs. The data set is classed as functional.
The test system of data set [21] is P815. The data set can be described thus: Induction of cell death in mouse P815 cells assessed as [51Cr] release at 3 ug/ml at 5 hrs. The data set is classed as functional.
For data set [22], the system named is P815. The data set can be described thus: Induction of cell death in mouse P815 cells assessed as [51Cr] release at 50 ug/ml at 5 hrs. Format: functional.
The subject of data set [23] is MRC5. In words: Cytotoxicity to human MRC5 cells at 10 ug/ml after 3 days. Format: functional, cell-based.
The test system of data set [24] is Raji. In words: Cytotoxicity to human Raji cells at 10 ug/ml after 3 days. Format: functional, cell-based.
Data set [25] has as its system P815. In words: Induction of cell death in mouse P815 cells assessed as [51Cr] release at 25 ug/ml at 5 hrs. The data set is classed as functional.
Data set [26] concerns P815. The data set can be described thus: Induction of cell death in mouse P815 cells assessed as [51Cr] release at 75 ug/ml at 5 hrs. Format: functional.

Calls of active or inactive are those of the source. The rule behind the calls is not given here.

In “physchem”, `CCCCCCCCCCCCCc1ccccn1` displayed a pKa of 5.6.
In the case of `CCCNCC(F)(F)F`, the Activity in [1] amounted to 10%.
With `CCCCCCCCCCNCC(F)(F)F`, the Activity in [2] was 32%; in data set [1], 12%.
In turn, `CCCCCCCCCn1ccnc1` came in with a pKa in “physchem” of 6.6.
On the same count and under the same terms, under `Cn1ccnc1` [1-METHYLIMIDAZOLE] stands 7.
Regarding `CCCCCCCCCCCCCc1ccncc1`, the result (with Raji [3]; in the data set on WI-38; with RK13; in the data set with MRC5 [4]; in [5]; with Raji [6]) was Active. Also, the outcome in [8] was Active. Moreover, the pKa in the data set “physchem” was determined as 5.9. The Activity was 10% in the data set with P815 [7] and “Non-toxic” in the data set on Mus musculus [9].
In the data set “physchem”, `CCCCCCCCCCCCCCCCNCC(F)(F)F` displayed a pKa of 5.2. The Activity in data set [1] is recorded as 63%.
For `CCCCCCCCCCCCCCNCC(F)(F)F`, the Activity in data set [2] was determined as 25%; in data set [1], 5%.
As to `CCCCCCCCCCCCCCCCCCNCC(F)(F)F`, the pKa in “physchem” amounted to 4.7. Further, in data set [1], the Activity worked out at 5%.
In “physchem”, `CCCCCCCCCCCCNCC(F)F` displayed a pKa of 7.5. Moreover, the Activity entry in the data set on Mus musculus [10] is listed as “Non-toxic”; with P815 [7], 45%; in the data set on Mus musculus [9] it was “Toxic”.
In the case of `CCCCCNCC(F)(F)F`, the Activity in data set [2] is on record as 14%; in data set [1], 4%.
`CCCCCCCCNCC(F)(F)F`: the pKa in the data set “physchem” was determined as 5.9. The Activity in [2] was 19%; in data set [1] it was 7%.
Take `CCCCCCCCCCCCNCC(F)(F)F`: the outcome (in the data set with Raji [3]; in the data set on HeLa; in the data set with WI-38; with RK13; with MRC5 [4]; in [13]) was Active. Further, the result (in data set [14]; in the data set on Raji [6]) was Active. Also, the pKa in the data set “physchem” turned out to be 5.5. The Activity in data set [2] is given as 27%; in data set [11] it was “Non-toxic”; in data set [1], 10%; with P815 [7], 21%; in the data set on Mus musculus [9] it was “Non-toxic”. Also, the hemolysis at 4 h, 188 µM in data set [12] was determined as 7.3%. Moreover, the hemolysis at 1 h, 375 µM in data set [15] was 5.2%. Also, the hemolysis at 1 h, 188 µM in [16] was 4.2%. In data set [17], the hemolysis at 4 h, 375 µM was found to be 6.5%.
On to `CNCC(F)(F)F`, for which the pKa in the data set “physchem” is 6.
For the compound `Cc1ccncc1`, the pKa in the data set “physchem” came to 6.
`CCCCCCCCCCCCN` [DODECYLAMINE]: in data set [12], the hemolysis at 4 h, 188 µM amounted to 100%. Further, in [15], the hemolysis at 1 h, 375 µM was found to be 100%. Moreover, the hemolysis at 1 h, 188 µM in data set [16] came out at 100%. Moreover, the hemolysis at 4 h, 375 µM in data set [17] stood at 100%.
Take `CCCCCCCCCCCCn1ccnc1`: the Activity was determined as 10% in the data set on P815 [18]; 93% in the data set with P815 [19]; 11% with P815 [20]; 11% in the data set on P815 [21]; 94% in the data set on P815 [22].
Take `CCCCCCCCCCCCN1CCOCC1`: the result with MRC5 [23] and in the data set on Raji [24] was Active. In “physchem”, this compound had a pKa of 7.6. For the same compound, the Activity in the data set with P815 [25] is listed as 13%; in the data set on P815 [26], 15%; with P815 [22] it was 14%; in the data set on P815 [7], 85%.
